Data as given in the M2OR odorant receptor database.

Target: T1, OR8D1 (Homo sapiens) (UniProt Q8WZ84)
T1 sequence (whole entry): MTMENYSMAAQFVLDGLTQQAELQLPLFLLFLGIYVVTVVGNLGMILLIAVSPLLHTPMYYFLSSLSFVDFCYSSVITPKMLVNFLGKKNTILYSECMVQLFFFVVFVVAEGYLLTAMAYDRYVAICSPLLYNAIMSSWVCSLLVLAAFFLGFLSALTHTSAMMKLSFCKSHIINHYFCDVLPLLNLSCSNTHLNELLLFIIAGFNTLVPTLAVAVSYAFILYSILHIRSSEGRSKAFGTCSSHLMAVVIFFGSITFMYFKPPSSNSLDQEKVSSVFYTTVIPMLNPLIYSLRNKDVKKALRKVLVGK
Conditions: stereoisomer not certain
Procedure, shortened: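 Transient luciferase assays in mammalian cell lines were common, though methods varied by source. The values come from published papers and their supplementary material, with extra details from the original authors when needed. Responsive refers to a measured signal the original authors judged statistically different from baseline, and non-responsive (inactive) to the remainder.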
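Also: active if original authors judged signal statistically different from baseline.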

Odorant receptor agonist call, inactive:
CC1=CCC2CC1C2(C)C (configuration not stated), Cc1ccc(C(C)C)cc1, COCCC(C)(C)S, COC(=O)C(C)C, CCCCC(C)CCC(=O)O (configuration not stated), OCC=Cc1ccccc1, CSSc1ccoc1C, CC1=CCC(C(C)(C)S)CC1 (configuration not stated), C=C1CCC2CC1C2(C)C (configuration not stated), CCCCCCCC(=O)[O-].[H+], CCOC(C)=O, CCCCCCO, CSSSC, CC(C)CCO, CCCCC1OC(=O)CC1C (configuration not stated), CCCc1ccc(O)c(OC)c1, CC(=O)O, CCCCCCOC(C)=O, Cc1cccc(C)c1O, CCC(=O)C(C)S (configuration not stated), CCCCCCCCC1CCC(=O)O1 (configuration not stated), CCCCC(CC)CCC(=O)O (configuration not stated), C=CC(O)CCCCC (configuration not stated), CCCCCc1ccccn1, CCC(C)c1nccnc1OC (configuration not stated), Cc1cccc(O)c1, CCC=CCCOC(C)=O, CC(=O)C(C)O (configuration not stated), CCCC=CC=O, CCCCCCCCC=CC=O, CCc1ncc(C)nc1CC, CCCC(=O)OC, CCCCCC=CCCC=O, CCC(C)CO (configuration not stated), C=CC(=O)CC, CCO, CCCCCCCC(=O)OCC
